Results taken from ChEMBL document CHEMBL1153726, “Synthesis and anticancer activity of sclerophytin-inspired hydroisobenzofurans” (Bioorg Med Chem Lett, 2009).

What was measured:
Format in all cases: functional
HL-60(TB) [1] = assay: Growth inhibition of human HL-60(TB) cells at 10 uM after 96 hrs by MTT assay; design: scale not given: the % may be the effect or the level left
HCT-15 [2] = assay: Growth inhibition of human HCT15 cells at 100 nM after 96 hrs by MTT assay; design: scale not given: the % may be the effect or the level left
KM12 = assay: Growth inhibition of human KM12 cells at 1 nM after 96 hrs by MTT assay; design: scale not given: the % may be the effect or the level left
SW-620 = assay: Growth inhibition of human SW620 cells at 10 uM after 96 hrs by MTT assay; design: scale not given: the % may be the effect or the level left
OVCAR-4 [3] = assay: Growth inhibition of human OVCAR4 cells after 96 hrs by MTT assay; settings: OVCAR-4, 96 h
In short: (§1)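 Tested in the NCI 60-cell-line panel in five-dose format; GI50 and LC50 values reported for each cell line.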

SF-295 = assay: Growth inhibition of human SF295 cells at 100 nM after 96 hrs by MTT assay; design: scale not given: the % may be the effect or the level left
UACC-257 = assay: Growth inhibition of human UACC257 cells after 96 hrs by MTT assay; settings: UACC-257, 96 h; in short: as §1
MDA-MB-231 [4] = assay: Growth inhibition of human MDA-MB-231 cells at 1 nM after 96 hrs by MTT assay; design: scale not given: the % may be the effect or the level left
786-0 = assay: Growth inhibition of human 786-0 cells at 1 nM after 96 hrs by MTT assay; design: scale not given: the % may be the effect or the level left
MDA-MB-468 = assay: Growth inhibition of human MDA-MB-468 cells at 1 uM after 96 hrs by MTT assay; design: scale not given: the % may be the effect or the level left
HCC 2998 [5] = assay: Growth inhibition of human HCC2998 cells at 1 nM after 96 hrs by MTT assay; design: scale not given: the % may be the effect or the level left
EKVX [6] = assay: Growth inhibition of human EKVX cells at 1 uM after 96 hrs by MTT assay; design: scale not given: the % may be the effect or the level left
HCT-15 [7] = assay: Growth inhibition of human HCT15 cells at 10 uM after 96 hrs by MTT assay; design: scale not given: the % may be the effect or the level left
OVCAR-5 = assay: Growth inhibition of human OVCAR5 cells after 96 hrs by MTT assay; settings: OVCAR-5, 96 h; in short: as §1
MDA-MB-231 [8] = assay: Growth inhibition of human MDA-MB-231 cells at 100 nM after 96 hrs by MTT assay; design: scale not given: the % may be the effect or the level left
PC-3 [9] = assay: Growth inhibition of human PC3 cells at 10 uM after 96 hrs by MTT assay; design: scale not given: the % may be the effect or the level left
HT-29 [10] = assay: Growth inhibition of human HT-29 cells at 100 nM after 96 hrs by MTT assay; design: scale not given: the % may be the effect or the level left
MOLT-4 = assay: Growth inhibition of human MOLT4 cells at 1 uM after 96 hrs by MTT assay; design: scale not given: the % may be the effect or the level left
NCI-H460 = assay: Growth inhibition of human NCI-H460 cells at 100 nM after 96 hrs by MTT assay; design: scale not given: the % may be the effect or the level left
PC-3 [11] = assay: Growth inhibition of human PC3 cells at 1 nM after 96 hrs by MTT assay; design: scale not given: the % may be the effect or the level left
NCI-H322M = assay: Growth inhibition of human NCI-H322M cells at 100 nM after 96 hrs by MTT assay; design: scale not given: the % may be the effect or the level left
SN12C = assay: Growth inhibition of human SN12C cells after 96 hrs by MTT assay; in short: as §1
[12] = Growth inhibition of human RPMI8266 cells at 1 nM after 96 hrs by MTT assay; design: scale not given: the % may be the effect or the level left
SK-MEL-28 = assay: Growth inhibition of human SK-MEL-28 cells after 96 hrs by MTT assay; settings: SK-MEL-28, 96 h; in short: as §1
OVCAR-4 [13] = assay: Growth inhibition of human OVCAR4 cells at 10 uM after 96 hrs by MTT assay; design: scale not given: the % may be the effect or the level left
SNB-75 = assay: Growth inhibition of human SNB75 cells at 100 nM after 96 hrs by MTT assay; design: scale not given: the % may be the effect or the level left
HL-60(TB) [14] = assay: Growth inhibition of human HL-60(TB) cells at 1 uM after 96 hrs by MTT assay; design: scale not given: the % may be the effect or the level left
OVCAR-4 [15] = assay: Growth inhibition of human OVCAR4 cells at 10 nM after 96 hrs by MTT assay; design: scale not given: the % may be the effect or the level left
IGROV-1 = assay: Growth inhibition of human IGROV1 cells at 1 nM after 96 hrs by MTT assay; design: scale not given: the % may be the effect or the level left
A498 [16] = assay: Growth inhibition of human A498 cells after 96 hrs by MTT assay; settings: A498, 96 h
SK-OV-3 = assay: Growth inhibition of human SKOV3 cells at 10 uM after 96 hrs by MTT assay; design: scale not given: the % may be the effect or the level left
NCI/ADR-RES = assay: Growth inhibition of human NCI/ADR-RES cells at 100 nM after 96 hrs by MTT assay; design: scale not given: the % may be the effect or the level left
HCC 2998 [17] = assay: Growth inhibition of human HCC2998 cells at 10 uM after 96 hrs by MTT assay; design: scale not given: the % may be the effect or the level left
SK-MEL-5 = assay: Growth inhibition of human SK-MEL-5 cells at 10 nM after 96 hrs by MTT assay; design: scale not given: the % may be the effect or the level left
SR = assay: Growth inhibition of human SR cells at 10 nM after 96 hrs by MTT assay; design: scale not given: the % may be the effect or the level left
U-251 = assay: Growth inhibition of human U251 cells at 10 uM after 96 hrs by MTT assay; design: scale not given: the % may be the effect or the level left
MCF7 = assay: Growth inhibition of human MCF7 cells at 1 uM after 96 hrs by MTT assay; design: scale not given: the % may be the effect or the level left
EKVX [18] = assay: Growth inhibition of human EKVX cells at 10 uM after 96 hrs by MTT assay; design: scale not given: the % may be the effect or the level left
HT-29 [19] = assay: Growth inhibition of human HT-29 cells at 1 uM after 96 hrs by MTT assay; design: scale not given: the % may be the effect or the level left
HL-60(TB) [20] = assay: Growth inhibition of human HL-60(TB) cells after 96 hrs by MTT assay; settings: HL-60, 96 h
A498 [21] = assay: Growth inhibition of human A498 cells at 100 nM after 96 hrs by MTT assay; design: scale not given: the % may be the effect or the level left
HL-60(TB) [22] = assay: Growth inhibition of human HL-60(TB) cells at 10 nM after 96 hrs by MTT assay; design: scale not given: the % may be the effect or the level left
[23] = read-out: LC50 (the source's name)
[24] = read-out: Log10GI50 (converted)
[25] = read-out: Log10LC50 (converted)

C=C(C)[C@H]1CC=C(C)C2=CO[C@@H](c3ccccc3F)[C@@H]21
Activity (HL-60(TB) [1]): 44.43%
Activity (HCT-15 [2]): 84%
Activity (KM12): 95%
Activity (SW-620): 101.12%
GI50 (OVCAR-4 [3]; read-out: GI50): 4.1 µM
CC50 (OVCAR-4 [3]; [23]): 86.6 µM
GI50 (OVCAR-4 [3]; [24]): 4.07 µM
CC50 (OVCAR-4 [3]; [25]): 87.1 µM
TGI (OVCAR-4 [3]; read-out: Log10TGI (converted)): 24 µM
TGI (OVCAR-4 [3]; read-out: TGI): 23.7 µM
Activity (SF-295): 88%
GI50 (UACC-257; read-out: GI50): 6.71 µM
CC50 (UACC-257; [23]): 50.9 µM
GI50 (UACC-257; [24]): 6.76 µM
CC50 (UACC-257; [25]): 51.3 µM
TGI (UACC-257; read-out: Log10TGI (converted)): 21.4 µM
TGI (UACC-257; read-out: TGI): 21.3 µM
Activity (MDA-MB-231 [4]): 101%
Activity (786-0): 99%
Activity (MDA-MB-468): 11%
Activity (HCC 2998 [5]): 86%
Activity (EKVX [6]): 23%
Activity (HCT-15 [7]): 103.41%
GI50 (OVCAR-5; read-out: GI50): 23.6 µM
LC50 (50% lethal concentration) (OVCAR-5; read-out: LC50): 72.3 µM
GI50 (OVCAR-5; [24]): 23.4 µM
LC50 (50% lethal concentration) (OVCAR-5; [25]): 72.4 µM
TGI (OVCAR-5; read-out: Log10TGI (converted)): 41.7 µM
TGI (OVCAR-5; read-out: TGI): 41.3 µM
Activity (MDA-MB-231 [8]): 81%
Activity (PC-3 [9]): 22.47%
Activity (HT-29 [10]): 82%
Activity (MOLT-4): -15%
Activity (NCI-H460): 82%
Activity (PC-3 [11]): 95%
Activity (NCI-H322M): 79%
GI50 (SN12C; read-out: GI50): 6.63 µM
CC50 (SN12C; [23]): 45.9 µM
GI50 (SN12C; [24]): 6.61 µM
CC50 (SN12C; [25]): 45.7 µM
TGI (SN12C; read-out: Log10TGI (converted)): 20.4 µM
TGI (SN12C; read-out: TGI): 20.3 µM
Activity [12]: 78%
GI50 (SK-MEL-28; read-out: GI50): 10.5 µM
CC50 (SK-MEL-28; [23]): 47.1 µM
GI50 (SK-MEL-28; [24]): 10.5 µM
CC50 (SK-MEL-28; [25]): 46.8 µM
TGI (SK-MEL-28; read-out: Log10TGI (converted)): 22.4 µM
TGI (SK-MEL-28; read-out: TGI): 22.2 µM
Activity (OVCAR-4 [13]): 88.01%
Activity (SNB-75): 84%
Activity (HL-60(TB) [14]): -40%
Activity (OVCAR-4 [15]): 86%
Activity (IGROV-1): 91%
GI50 (A498 [16]; read-out: GI50): 2.34 µM
CC50 (A498 [16]; [23]): 26.5 µM
GI50 (A498 [16]; [24]): 2.34 µM
CC50 (A498 [16]; [25]): 26.3 µM
TGI (A498 [16]; read-out: Log10TGI (converted)): 7.08 µM
TGI (A498 [16]; read-out: TGI): 7.07 µM
Activity (SK-OV-3): 93.49%
Activity (NCI/ADR-RES): 82%
Activity (HCC 2998 [17]): 115.46%
Activity (SK-MEL-5): 88%
Activity (SR): 81%
Activity (U-251): 97.35%
Activity (MCF7): 26%
Activity (EKVX [18]): 102.28%
Activity (HT-29 [19]): 22%
GI50 (HL-60(TB) [20]; read-out: GI50): 2.08 µM
CC50 (HL-60(TB) [20]; [23]): 35.5 µM
GI50 (HL-60(TB) [20]; [24]): 2.09 µM
CC50 (HL-60(TB) [20]; [25]): 35.5 µM
TGI (HL-60(TB) [20]; read-out: Log10TGI (converted)): 5.01 µM
TGI (HL-60(TB) [20]; read-out: TGI): 4.97 µM
Activity (A498 [21]): 88%
Activity (HL-60(TB) [22]): 104%
